In ChEMBL document CHEMBL3867440, “Hernandezine, a Bisbenzylisoquinoline Alkaloid with Selective Inhibitory Activity against Multidrug-Resistance-Linked ATP-Binding Cassette Drug Transporter ABCB1” (J Nat Prod, 2016):

What was measured:
KB 3-1 [1] = test: Induction of apoptosis in human KB-3-1 cells assessed as viable cells at 1 uM after 48 hrs by Annexin V-FITC/propidium iodide staining based FACS analysis (reference value: 88.4%); type: functional; conditions: KB 3-1, 48 h, read-out: Activity
[2] = biological target: T1, ATP-dependent translocase ABCB1 (Homo sapiens, UniProt P08183); test: Inhibition of ABCB1 in human NCI-ADR-RES cells assessed as potentiation of colchicine-induced cytotoxicity by measuring colchicine resistance ratio at 50 nM after 72 hrs by MTT assay relative to parental OVCAR8 cells (reference value: 59); type: cell-based; conditions: ovcar-8, 72 h, 0.05 µM
T1 sequence (P08183 whole entry): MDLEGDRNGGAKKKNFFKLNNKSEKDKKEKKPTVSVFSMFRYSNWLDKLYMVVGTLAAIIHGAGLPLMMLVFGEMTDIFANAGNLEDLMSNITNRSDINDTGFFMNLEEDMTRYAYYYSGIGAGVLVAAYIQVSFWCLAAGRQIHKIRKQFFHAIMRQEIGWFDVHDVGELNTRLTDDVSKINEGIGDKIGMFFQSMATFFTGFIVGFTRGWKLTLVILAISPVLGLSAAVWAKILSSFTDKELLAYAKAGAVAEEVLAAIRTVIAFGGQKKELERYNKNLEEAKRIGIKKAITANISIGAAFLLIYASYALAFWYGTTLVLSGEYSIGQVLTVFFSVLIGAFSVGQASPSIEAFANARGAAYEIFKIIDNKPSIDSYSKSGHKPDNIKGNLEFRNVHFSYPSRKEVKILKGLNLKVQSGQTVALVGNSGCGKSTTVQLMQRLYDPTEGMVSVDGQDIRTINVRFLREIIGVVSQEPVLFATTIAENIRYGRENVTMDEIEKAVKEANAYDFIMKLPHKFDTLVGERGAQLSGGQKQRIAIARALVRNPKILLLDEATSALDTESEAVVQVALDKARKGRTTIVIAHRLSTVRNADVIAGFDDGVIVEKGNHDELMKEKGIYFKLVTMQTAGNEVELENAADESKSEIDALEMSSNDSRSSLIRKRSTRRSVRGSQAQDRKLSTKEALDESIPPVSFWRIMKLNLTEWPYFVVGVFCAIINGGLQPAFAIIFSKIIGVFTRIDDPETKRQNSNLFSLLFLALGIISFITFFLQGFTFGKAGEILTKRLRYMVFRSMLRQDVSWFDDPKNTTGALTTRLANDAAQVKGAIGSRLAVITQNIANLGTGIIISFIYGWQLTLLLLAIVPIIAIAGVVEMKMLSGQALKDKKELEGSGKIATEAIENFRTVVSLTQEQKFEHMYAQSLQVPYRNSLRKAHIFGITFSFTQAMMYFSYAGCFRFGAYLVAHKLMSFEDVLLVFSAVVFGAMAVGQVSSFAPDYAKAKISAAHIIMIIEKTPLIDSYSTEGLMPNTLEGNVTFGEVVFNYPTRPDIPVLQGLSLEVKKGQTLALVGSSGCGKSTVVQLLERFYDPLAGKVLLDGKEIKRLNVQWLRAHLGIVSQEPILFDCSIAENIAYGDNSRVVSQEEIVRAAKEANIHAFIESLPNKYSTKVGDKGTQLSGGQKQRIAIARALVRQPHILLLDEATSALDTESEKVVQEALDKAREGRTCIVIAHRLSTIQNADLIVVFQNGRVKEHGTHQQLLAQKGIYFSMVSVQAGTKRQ
Procedure, shortened: (§1)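 Cells were kept in drug-free DMEM with 10% FCS for 7 days before assay, then plated at 5000 cells/well for 24 h. Drug at various concentrations was added with a nontoxic fixed level of modulator for 72 h, and the read-out was MTT. IC50 came from fitted curves (≥3 experiments). RR = IC50 of the resistant line / IC50 of the parental line.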

KB 3-1 [3] = test: Induction of apoptosis in human KB-3-1 cells assessed as late apoptotic cells at 1 uM after 48 hrs by Annexin V-FITC/propidium iodide staining based FACS analysis (reference value: 5.8%); type: functional
KB-V1 [4] = test: Induction of apoptosis in human KBV1 cells assessed as late apoptotic cells at 1 uM after 48 hrs by Annexin V-FITC/propidium iodide staining based FACS analysis (reference value: 7.6%); type: functional
[5] = biological target: T1, ATP-dependent translocase ABCB1; test: Inhibition of ABCB1 in human NCI-ADR-RES cells assessed as potentiation of vincristine-induced cytotoxicity by measuring vincristine resistance ratio at 50 nM after 72 hrs by MTT assay relative to parental OVCAR8 cells (reference value: 435); type: cell-based; conditions: ovcar-8, 72 h, 0.05 µM; procedure, shortened: as §1
[6] = biological target: T1, ATP-dependent translocase ABCB1; test: Inhibition of ABCB1 in human KBV1 cells assessed as potentiation of vincristine-induced cytotoxicity by measuring vincristine resistance ratio at 200 nM after 72 hrs by MTT assay relative to parental KB-3-1 cells (reference value: 356); type: cell-based; conditions: kbv1, 72 h, 0.2 µM; procedure, shortened: as §1
KB-V1 [7] = test: Induction of apoptosis in human KBV1 cells assessed as necrotic cells at 1 uM after 48 hrs by Annexin V-FITC/propidium iodide staining based FACS analysis (reference value: 1%); type: functional
[8] = biological target: T1, ATP-dependent translocase ABCB1; test: Inhibition of ABCB1 in human KBV1 cells assessed as potentiation of doxorubicin-induced cytotoxicity by measuring doxorubicin resistance ratio at 500 nM after 72 hrs by MTT assay relative to parental KB-3-1 cells (reference value: 34); type: cell-based; conditions: kbv1, 72 h, 0.5 µM; procedure, shortened: as §1
KB-V1 [9] = test: Induction of apoptosis in human KBV1 cells assessed as early apoptotic cells at 1 uM after 48 hrs by Annexin V-FITC/propidium iodide staining based FACS analysis (reference value: 5.3%); type: functional
[10] = biological target: T1, ATP-dependent translocase ABCB1; test: Inhibition of ABCB1 in human KBV1 cells assessed as potentiation of colchicine-induced cytotoxicity by measuring colchicine resistance ratio at 500 nM after 72 hrs by MTT assay relative to parental KB-3-1 cells (reference value: 55); type: cell-based; conditions: kbv1, 72 h, 0.5 µM; procedure, shortened: as §1
[11] = biological target: T1, ATP-dependent translocase ABCB1; test: Inhibition of ABCB1 in human NCI-ADR-RES cells assessed as potentiation of doxorubicin-induced cytotoxicity by measuring doxorubicin resistance ratio at 500 nM after 72 hrs by MTT assay relative to parental OVCAR8 cells (reference value: 46); type: cell-based; conditions: ovcar-8, 72 h, 0.5 µM; procedure, shortened: as §1
[12] = biological target: T1, ATP-dependent translocase ABCB1; test: Inhibition of ABCB1 in human NCI-ADR-RES cells assessed as potentiation of doxorubicin-induced cytotoxicity by measuring doxorubicin resistance ratio at 200 nM after 72 hrs by MTT assay relative to parental OVCAR8 cells (reference value: 46); type: cell-based; conditions: ovcar-8, 72 h, 0.2 µM; procedure, shortened: as §1
[13] = biological target: T1, ATP-dependent translocase ABCB1; test: Inhibition of human ABCB1 transfected in HEK293 cells assessed as potentiation of doxorubicin-induced cytotoxicity by measuring doxorubicin resistance ratio at 50 nM after 72 hrs by CCK8 assay relative to parental HEK293 cells (reference value: 96); type: cell-based; conditions: hek293, 72 h, 0.05 µM
[14] = biological target: T1, ATP-dependent translocase ABCB1; test: Induction of Vanadate-sensitive ABCB1 (unknown origin) assessed as ATPase activity by measuring concentration required for 50% maximal stimulation by Pgp-glo assay
Procedure, shortened: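 Vanadate-sensitive ABCB1 ATPase activity was measured with the Pgp-Glo system using […], across 0–1 μM test compound. Points are the mean of at least three independent experiments.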

KB 3-1 [15] = test: Potentiation of colchicine-induced apoptosis in human KB-3-1 cells assessed as necrotic cells at 1 uM after 48 hrs by Annexin V-FITC/propidium iodide staining based FACS analysis (reference value: 4.9%); type: functional
[16] = biological target: T1, ATP-dependent translocase ABCB1; test: Inhibition of ABCB1 in human NCI-ADR-RES cells assessed as potentiation of colchicine-induced cytotoxicity by measuring colchicine resistance ratio at 100 nM after 72 hrs by MTT assay relative to parental OVCAR8 cells (reference value: 59); type: cell-based; conditions: ovcar-8, 72 h, 0.1 µM; procedure, shortened: as §1
[17] = biological target: T1, ATP-dependent translocase ABCB1; test: Inhibition of human ABCB1-mediated efflux transfected in HEK293 cells assessed as accumulation of fluorescent dye by calcein-AM dye based FACS analysis; type: cell-based
Procedure, shortened: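 The HEK293 cells, transfected with human ABCB1 (parental HEK293 as control), were trypsinized and resuspended in IMDM with 5% FCS. Calcein-AM was added to 3 × 10^5 cells in 4 mL, with or without test compound (single 1 μM or a concentration series) or 3 μM tariquidar. Fluorescence was read immediately by flow cytometry. Results are the mean ± SEM of at least three experiments.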

ABCB1 (P-glycoprotein) = ABCB1 (P-glycoprotein) (Homo sapiens, UniProt P08183); test: Induction of Vanadate-sensitive ABCB1 (unknown origin) assessed as increase in ATPase activity up to 1 uM by Pgp-glo assay relative to control; conditions: read-out: FC
Chain of ABCB1 (P-glycoprotein) (P08183 whole entry): as above
Procedure, shortened: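 Vanadate-sensitive ABCB1 ATPase activity measured with the Pgp-Glo system as […], across 0–1 μM test compound. Points are means of at least three independent experiments.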

[18] = biological target: T1, ATP-dependent translocase ABCB1; test: Inhibition of ABCB1 in human KBV1 cells assessed as reduction in Calcein-AM dye efflux 1 uM by FACS analysis; type: cell-based; conditions: kbv1, 1 µM
Procedure, shortened: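 Trypsinized cells were resuspended in IMDM with 5% FCS. Calcein-AM was added to 3 × 10^5 cells in 4 mL IMDM, with or without 1 μM test compound or 3 μM tariquidar. Intracellular calcein fluorescence was read immediately by flow cytometry, with the drug-sensitive parental line run in parallel.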

[19] = biological target: T1, ATP-dependent translocase ABCB1; test: Inhibition of human ABCB1 transfected in HEK293 cells assessed as potentiation of doxorubicin-induced cytotoxicity by measuring doxorubicin resistance ratio at 100 nM after 72 hrs by CCK8 assay relative to parental HEK293 cells (reference value: 96); type: cell-based; conditions: hek293, 72 h, 0.1 µM
[20] = biological target: T1, ATP-dependent translocase ABCB1; test: Inhibition of human ABCB1 transfected in HEK293 cells assessed as potentiation of doxorubicin-induced cytotoxicity by measuring doxorubicin resistance ratio at 500 nM after 72 hrs by CCK8 assay relative to parental HEK293 cells (reference value: 96); type: cell-based; conditions: hek293, 72 h, 0.5 µM

Activity ([14]; human): Dose-dependent effect
EC50 ([14]; read-out: Activity): 20 nM
IC50 [17]: 300 nM
inhibition (INH) ([17]; human, hek293): Dose-dependent effect
fold induction (ABCB1 (P-glycoprotein)): 7
inhibition (INH) [18]: Active
SMILES: COc1ccc2cc1Oc1ccc(cc1)C[C@H]1c3cc(c(OC)cc3CCN1C)Oc1c(OC)c(OC)c(OC)c3c1[C@H](C2)N(C)CC3 [HERNANDEZINE]
viability at 1 µM (KB 3-1 [1]): 88.8%
Ratio [2]: 46
Activity (KB 3-1 [3]): 4.4%
Activity (KB-V1 [4]): 6.7%
Ratio [5]: 505
Ratio [6]: 34
Activity (KB-V1 [7]): 1%
Ratio [8]: 1
Activity (KB-V1 [9]): 4.7%
Ratio [10]: 3
Ratio [11]: 2
Ratio [12]: 5
Ratio [13]: 16
Activity (KB 3-1 [15]): 5.1%
Ratio [16]: 23
Ratio [19]: 11
Ratio [20]: 7
